Screens deposited in PubChem by several laboratories.
EBNA-1 inhibitor = blocks EBNA-1 binding to DNA; EBNA-1 DNA binding, fluorescence polarization; inhibition, % at 14.8 µM; 300,000 compounds, 0.34% hits; AID 1950; in the data active means inhibition above about 28%
core dimer inh = HCV core protein dimerization inhibition. TR-FRET GST/Flag-core106 dimerization, 1536-well. AID 1899. 300,000 compounds, 0.33% hits. inhibition, % at 5 µM;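 active means inhibition above the mean of all tested compounds plus 3 SD, set per screening campaign, cut at about 45% in these data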
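Assay system: GST-tagged and Flag-tagged HCV core protein residues 1-106 / Times: compound-protein-antibody incubation 4 h at 22.5 °C / Signal: time-resolved FRET, ex 340 nm, em 617 and 671 nm / Evaluation: % inhibition based on acceptor/donor emission ratio / Benchmarks: wells lacking GST-core106 and wells with excess unlabelled core106 / Repeats: singlicate, one well per compound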
ZTA counter = ZTA (EBV) inhibition in EBNA-1 counter-screen; P03206; ZTA-DNA binding, fluorescence polarization; inhibition, % at 11 µM; 320,000 compounds, 0.15% hits; AID 2234; in the data active means inhibition above about 33%
Target sequence (P03206 whole entry, looked up): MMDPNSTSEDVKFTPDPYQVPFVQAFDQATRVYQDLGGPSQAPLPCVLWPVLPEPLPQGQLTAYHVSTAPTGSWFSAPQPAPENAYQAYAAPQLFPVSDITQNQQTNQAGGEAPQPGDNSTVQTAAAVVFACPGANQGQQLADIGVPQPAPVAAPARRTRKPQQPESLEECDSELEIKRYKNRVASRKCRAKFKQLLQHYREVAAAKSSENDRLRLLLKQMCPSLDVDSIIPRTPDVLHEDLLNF
ALR inh = blocks human ALR sulfhydryl oxidase activity. purified ALR, DTT oxidation, H2O2 HRP-luminol luminescence. inhibition, % (no concentration beside the values). 290,000 compounds, 3.8% hits. AID 485317;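 active means mean replicate inhibition above about 79%, with every replicate also reaching it, limit read from the data; inconclusive means only one of the two criteria met; inactive means mean below limit and not every replicate reaching it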
Target sequence (P55789 whole entry, looked up): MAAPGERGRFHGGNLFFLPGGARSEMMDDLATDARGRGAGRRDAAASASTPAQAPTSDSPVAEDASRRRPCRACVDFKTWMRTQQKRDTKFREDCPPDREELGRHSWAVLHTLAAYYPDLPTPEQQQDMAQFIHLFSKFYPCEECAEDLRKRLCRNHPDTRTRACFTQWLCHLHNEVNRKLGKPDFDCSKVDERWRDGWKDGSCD
PfM18AAP inh-1 = blocks P. falciparum M18 aspartyl aminopeptidase; recombinant PfM18AAP, H-Glu-NHMec fluorogenic cleavage; 290,000 compounds, 1.2% hits; inhibition, % at 7.35 µM;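 active means inhibition above the campaign mean inhibition over all tested compounds plus 3 SD, cut at about 28% in these data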;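 further: 0% = plate median of test compound wells and 100% = 2 mM ZnCl2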
NS3 helicase inh = HCV NS3 helicase inhibition; NS3 helicase DNA unwinding, Cy5 molecular beacon fluorescence; inhibition, % at 10.9 µM; 290,000 compounds, 0.56% hits;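 active means inhibition above the mean of all tested compounds plus 3 SD, set per campaign, cut at about 35% in these data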;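 further: 0% = DMSO wells and 100% = thioflavine S control wells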
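test system = hepatitis C virus NS3 helicase domain fragment enzyme | reagent = annealed dual-labelled DNA beacon duplex, ATP-started | times = 1 h at 25 °C | detection = Cy5 fluorescence, 0 and 60 min reads | read-out basis = percent inhibition from t60/t0 fluorescence ratio | control set = DMSO and thioflavine S | replication = one well per compound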
PfM18AAP inh-2 = confirmation of Plasmodium falciparum M18 aspartyl aminopeptidase inhibitors; inhibition, % at 7.35 µM; AID 2170; shares compounds with PfM18AAP inh-1; recombinant PfM18AAP, H-Glu-NHMec fluorogenic cleavage; 2,400 compounds, 28% hits;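 active means mean inhibition over replicate wells above the hit cutoff set for the earlier primary screen, cut at about 29% in these data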;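 further: 0% = median of test compound wells and 100% = 2 mM ZnCl2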
CTSL1 counter = counter-screen for PFM18AAP inhibitors: confirmation of human cathepsin L inhibitors | shares compounds with PfM18AAP inh-1 | purified cathepsin L1, Z-Leu-Arg-MCA fluorescence | inhibition, % at 5.96 µM | 2,400 tested, under 10 active | AID 2178;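 active means average inhibition across replicates above the hit cutoff set in the earlier primary screen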;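 further: 0% = median of test compound wells and 100% = Z-Phe-Ala-diazomethylketone 1 µM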
Active calls of the source: *; ? = inconclusive; . = no result given. This is a sample that favours compounds with a hit; in the whole collection about 5.2% have one here.

SMILES	EBNA-1 inhibitor	core dimer inh	ZTA counter	ALR inh	PfM18AAP inh-1	NS3 helicase inh	PfM18AAP inh-2	CTSL1 counter
COc1cccc(CNC(=O)CCCCCNC(=O)N2CCn3c2nc2ccccc23)c1	-4	-3	-15	-3	1	3	.	.
Cc1ccc(S(=O)(=O)N2CCC(C(=O)Nc3cc(C(F)(F)F)ccc3N3CCOCC3)CC2)cc1C	-8	8	6	1	.	.	.	.
CCc1ccc(-c2csc(NC(=O)COC(=O)CCc3nc4ccccc4s3)n2)cc1	0	2	-26	.	-3	-5	.	.
C/C(=N\Nc1ccc(C(=O)O)cc1)c1ccc(S(=O)(=O)NCc2ccco2)cc1	-13	-5	-1	52	36*	7	1	2
Cc1nc2ccc(S(=O)(=O)NCC(=O)NC(C)c3ccccc3)cc2s1 (centres undefined)	-2	1	2	-9	33*	-1	-31	3
Cc1ccc(C)c(S(=O)(=O)N2CCN(C(=O)CSC(=S)N3CCCC3)CC2)c1	-2	5	2	-16	.	.	.	.
COC(=O)COc1c(Cl)cc(C(c2c(C)[nH][nH]c2=O)c2c(C)[nH][nH]c2=O)cc1OC	.	.	.	67	34*	-7	13	0
COc1ccc(NC(=O)CSc2ccccn2)cc1	-1	-5	2	-26	-10	-1	.	.
Cc1cccnc1NC(=S)NCc1ccco1	-8	-2	-4	3	32*	0	-20	-5
COc1ccc(NC(=O)c2c(NC(=O)CCC(=O)O)sc3c2CCCCC3)cc1	-1	6	-15	34	44*	11	-46	-5
CCc1nc(SCC(=O)Nc2ccc(F)cc2F)c2c(=O)n(C)c(=O)n(C)c2n1	1	7	4	0	1	0	.	.
CCC1CCCCN1C(=O)c1ccc(OC)c(OC2CCN(C(C)C)CC2)c1 (centres undefined)	0	-1	-8	10	-1	8	.	.
CN1C(=O)CS(=O)c2ccc(C(=O)NC3CC3)cc21 (centres undefined)	11	-2	26	7	44*	11	-13	2
COc1cc(/C=N/Nc2nc3c(c(=O)n(C)c(=O)n3C)n2Cc2ccccc2)ccc1OC(=O)c1ccco1	2	5	17	-8	3	3	.	.
O=C(Nc1ccccc1C(=O)O)c1ncn[nH]1	.	.	.	.	77*	-3	58*	-1
O=C(NCc1ccccc1)/C(=C/c1ccccc1)NC(=O)c1ccco1	-18	-4	3	-3	-7	11	.	.
Cc1cccn2c(=O)c3cc(S(=O)(=O)c4ccccc4)c(=N)n(CC4CCCO4)c3nc12 (centres undefined)	8	1	21	-3	-7	8	.	.
O=C(Nn1cnnc1)c1cccc(S(=O)(=O)N2CCOCC2)c1	-8	-1	0	.	38*	8	33*	0
Cc1cnc(SCCc2ccncc2)nc1C	-2	-4	-6	99*	62*	-13	-8	-1
N#Cc1c(Cl)nsc1NN	-15	-3	-5	75	39*	-9	29*	-1
CCNc1nc(NCC)nc(Nn2cnnc2)n1	7	0	-1	-5	32*	-4	26	3
C[C@@H](CSc1ccccc1)CN1CC[C@H](NC(=O)OCc2ccccc2)CCC1=O	-19	-4	3	.	-1	-40	.	.
CC(=O)n1cc(CO)c2ccccc21	3	-1	4	-10	6	-6	.	.
O=c1c2ccccc2cnn1Cc1n[nH]c(=S)n1-c1ccccc1Cl	3	4	-5	84*	38*	-3	6	1
NNc1nc(-c2ccccc2Cl)nc2ccccc12	-2	-4	-1	-3	45*	2	-4	-4
SMILES	EBNA-1 inhibitor	core dimer inh	ZTA counter	ALR inh	PfM18AAP inh-1	NS3 helicase inh	PfM18AAP inh-2	CTSL1 counter
CCOc1ccc(NS(=O)(=O)c2ccc(-c3coc(C)n3)cc2)cc1	1	0	6	-1	-10	-13	.	.
O=C(OCC1CCCN2CCCCC12)c1ccc2c(c1)OCO2 (centres undefined)	-7	0	-7	10	35*	1	10	-8
COc1ccc(-n2cc3c(-c4cccc(Br)c4)nnc(C)c3n2)cc1	5	0	5	-3	4	1	.	.
CC1CN(C(=O)COc2ccc3c(-c4ccccc4)cc(=O)oc3c2)CC(C)O1 (centres undefined)	.	.	7	-4	.	.	.	.
O=C(Nc1ccc(N2CCN(C(=O)c3ccccc3F)CC2)cc1)c1ncn[nH]1	-5	-5	4	.	39*	3	22	5
Cc1ccccc1OCCC(=O)OCC(=O)N(C)c1c(N)n(Cc2ccccc2)c(=O)[nH]c1=O	-7	3	-4	-1	1	2	.	.
Cc1nn(C)cc1/C=N/O	5	-2	1	-4	-13	-1	.	.
CCOC(=O)c1c(C)n(C)c2cc(Br)c(O)c(O)c12	-7	-5	-10	7	51*	-1	53*	-5
CCc1ccc(-c2cc(C(=O)Nn3cnnc3)c3ccccc3n2)cc1	-5	16	-8	-3	43*	-1	46*	-1
Nc1c(S(=O)(=O)c2cccc(Cl)c2)c2nc3ccccc3nc2n1/N=C/c1ccc(O)c(O)c1	8	71*	-23	-7	44*	11	12	-4
O=C(O)CCC(=O)Nc1ccc(N2CCCCCC2)cc1	1	-22	10	99*	44*	19	-1	1
O=C(CN1CCCCCC1)Nc1ccc(Cl)cn1	-18	4	-14	2	16	26	.	.
CC(=O)Nc1cccc(-c2cn3ccc(C)cc3n2)c1	-1	-1	6	?	0	4	.	.
CC(C)CCCCCCNC(=S)Nc1ccc(S(=O)(=O)N2CCOCC2)cc1	6	3	7	-2	-6	-5	.	.
CCOC(=O)CC1Sc2ccccc2NC1=S (centres undefined)	17	0	15	.	37*	30	-16	7
O=C(O)CN1C(=O)/C(=C\c2ccccc2OCc2ccc(F)cc2)SC1=S	4	21	-2	12	1	-5	.	.
Nc1ccc(Oc2ccc3c(c2)C(=O)N(CC2CCCO2)C3=O)cc1 (centres undefined)	8	4	21	-9	-2	10	.	.
CCN(CC)S(=O)(=O)c1ccc2c(c1)nc(CCC(=O)Nc1ccccc1Cc1ccccc1)n2CC	-3	16	7	-20	8	-1	.	.
Cc1cc(NC(=O)CSc2nc(-c3ccccc3)c(C#N)c(=O)[nH]2)no1	4	3	-3	.	4	4	.	.
COc1cc(C2C(C#N)=C(N)OC3=C2C(=O)CCC3)c([N+](=O)[O-])cc1OC (centres undefined)	-4	5	0	-54	40*	28	-20	2
COc1ccc(C(O)(C(=O)NNc2ccc(C)cc2)c2cccs2)cc1 (centres undefined)	6	2	13	16	42*	17	-47	-1
O=C(CSc1ncn[nH]1)Nc1ccccc1C(=O)O	-18	-2	-28	-4	44*	-2	15	0
